Assay results pooled from the literature.
Protocols differ between the studies behind these lines.
EHMT1: Histone-lysine N-methyltransferase EHMT1 (EHMT1, Homo sapiens, UniProt Q9H9B1)
SPHK1: Sphingosine kinase 1 (SPHK1, Homo sapiens, UniProt Q9NYA1)
ADORA2A: Adenosine receptor A2a (ADORA2A, Homo sapiens, UniProt P29274)
EDNRA: Endothelin-1 receptor (EDNRA, Homo sapiens, UniProt P25101)
HRH4: Histamine H4 receptor (HRH4, Homo sapiens, UniProt Q9H3N8)
PARP1: Poly [ADP-ribose] polymerase 1 (PARP1, Homo sapiens, UniProt P09874)
PDE5A: cGMP-specific 3',5'-cyclic phosphodiesterase (PDE5A, Homo sapiens, UniProt O76074)
CNR1: Cannabinoid receptor 1 (CNR1, Homo sapiens, UniProt P21554)
PIK3C2B: Phosphatidylinositol 4-phosphate 3-kinase C2 domain-containing subunit beta (PIK3C2B, Homo sapiens, UniProt O00750)

| SMILES | target | test | system | setting | inhibition [%] |
| --- | --- | --- | --- | --- | --- |
| O=c1c(O)cccc2cc(O)c(O)c(O)c12 | EHMT1 | cell-free assay |  | 10 µM | 3 |
| CCN1CCN(Cc2ccc(NC(=O)c3ccc(C)c(/C=C/c4cnc5[nH]ccc5c4OC)c3)cc2C(F)(F)F)CC1 | Serine/threonine-protein kinase A-Raf (ARAF, Homo sapiens, UniProt P10398) | target engagement in cells, inhibitor, chemoproteomics | A-375 | 5 µM | -23.9 |
| CCN(c1cc(C#CCN2CCOCC2)cc(C(=O)NCc2c(C)cc(C)[nH]c2=O)c1C)[C@H]1CC[C@H](N(C)CCOC)CC1 | EHMT1 | enzyme activity, inhibitor |  | 1 µM | 9 |
| CCc1ccc(CCc2ccc(-c3noc([C@@H]4CCCN4C(=N)N)n3)cc2C(F)(F)F)cc1 | SPHK1 | enzyme activity, inhibitor, radiometric |  | 1 µM | 13 |
| c1ccc(N2CCN(CCCc3ccc4oc(-c5ccco5)nc4c3)CC2)cc1 | ADORA2A | ligand displacement, radioligand |  | 10 µM, cell membranes | 28 |
| COc1ccc(-n2nc(OCCCN3CCCCC3)ccc2=O)cc1 | Sodium channel protein type 9 subunit alpha (SCN9A, Homo sapiens, UniProt Q15858) | ligand displacement |  | 1 µM | 32.1 |
| O=C(c1ccc(Cl)cc1)N(Cc1ccccc1)C1CCCCC1 | EDNRA | cell-free assay |  | 10 µM | 1.4 |
| O=c1c(O)cccc2c([C@H]3Oc4cc(O)cc(O)c4C[C@H]3O)cc(O)c(O)c12 | EHMT1 | cell-free assay |  | 10 µM | 5 |
| CCN(CC)c1ccc(C2Nc3ccc(C(=O)c4ccccc4)cc3NC3=C2C(=O)CC(C)(C)C3)cc1 (stereo not shown) | HRH4 | ligand displacement, radioligand |  | 10 µM | 12 |
| O=C(O)c1cc(O)c2c(c1)[C@H]([C@H]1c3cc(C(=O)O)cc(O)c3C(=O)c3c(O[C@@H]4O[C@H](CO)[C@@H](O)[C@H](O)[C@H]4O)cccc31)c1cccc(O[C@@H]3O[C@H](CO)[C@@H](O)[C@H](O)[C@H]3O)c1C2=O | EHMT1 | cell-free assay |  | 10 µM | 16 |
| [H]/N=C(\N)N1CCC[C@H]1c1nc(-c2ccc(OCC=Cc3cccc(Br)c3)c(C(F)(F)F)c2)no1 | SPHK1 | enzyme activity, inhibitor, radiometric |  | 1 µM | 12 |
| O=C1NCCCc2c(O)cccc21 | PARP1 | enzyme activity, inhibitor |  | 10 µM | 43 |
| [H]/N=C(\N)N1CCC[C@H]1c1nc(-c2ccc(OCC=Cc3ccc(F)cc3)c(C(F)(F)F)c2)no1 | SPHK1 | enzyme activity, inhibitor, radiometric |  | 1 µM | 0 |
| CC(C)(C)N1C(=O)[C@@H]2Cc3c([nH]c4ccccc34)[C@H](c3cccnc3)N2C1=O | PDE5A | enzyme activity, inhibitor, FP |  | 50 µM | 45 |
| Ic1cccc2cnccc12 | CNR1 | ligand displacement, radioligand |  | 10 µM | 3 |
| CCN1C(=O)[C@H]2Cc3c([nH]c4ccccc34)[C@@H](c3ccc(OC)c(OC)c3)N2C1=O | PDE5A | enzyme activity, inhibitor, FP |  | 50 µM | 78 |
| N#Cc1cc(Cn2c(N3CCCC3)nc3ccccc32)ccc1F | HRH4 | ligand displacement |  | 10 µM | -16 |
| O=C1C=CC(=O)c2c(O)cccc21 | EHMT1 | cell-free assay |  | 10 µM | -1 |
| O=C(Nc1ccc(S(=O)(=O)N2CCC(Cl)CC2)cc1)c1ccc([N+](=O)[O-])o1 | CNR1 | ligand displacement, radioligand |  | 10 µM | 20 |
| O=C(CN1CCN(c2ccccc2)CC1)Nc1ccc2oc(-c3ccco3)nc2c1 | ADORA2A | ligand displacement, radioligand |  | 10 µM, cell membranes | 12 |
| O=C(c1ccc(F)cc1)N(Cc1ccccc1)C1CCCCC1 | Sigma non-opioid intracellular receptor 1 (SIGMAR1, Homo sapiens, UniProt Q99720) | cell-free assay |  | 10 µM | 9 |
| COC(=O)[C@H]1Cc2c([nH]c3ccccc23)[C@@H](c2ccc(OC)c(OC)c2)N1C(=O)CCl | PDE5A | enzyme activity, inhibitor, FP |  | 50 µM | 70 |
| COCCOc1ccc(N2CCN(Cc3ccc4oc(-c5ccco5)nc4c3)CC2)cc1 | ADORA2A | ligand displacement, radioligand |  | 10 µM, cell membranes | 14 |

| SMILES | target | test | system | setting | inhibition [%] |
| --- | --- | --- | --- | --- | --- |
| COc1cc(OC)c2c(=O)[nH]c(-c3c[nH]c4ncccc34)nc2c1 | PARP1 | enzyme activity, inhibitor, ELISA |  | 10 µM | 31 |
| CCCCC(CC)CNC(=N)NC(=N)NCCCCCCNC(=N)NC(=N)NCC(CC)CCCC (stereo not shown) | EHMT1 | cell-free assay |  | 10 µM | -22 |
| CN(C)C1CCN(CC#Cc2nn(C3CCCC3)c3nc(NCc4ccccc4)ncc23)C1 (stereo not shown) | Aurora kinase B (AURKB, Homo sapiens, UniProt Q96GD4) | enzyme activity, inhibitor, FRET |  | 10 µM | 51 |
| O=c1[nH]c(-c2c[nH]c3ncccc23)nc2ccccc12 | PARP1 | enzyme activity, inhibitor, ELISA |  | 1 µM | 7 |
| CC(C)CCn1c(SCC(=O)Nc2ccccc2C(F)(F)F)nc2nccnc2c1=O | PIK3C2B | enzyme activity, inhibitor |  | 10 µM | 23 |
| CSCCC(NC=O)C(=O)NC(C)C(=O)O (stereo not shown) | EHMT1 | cell-free assay |  | 10 µM | 0 |
| COc1ccc(-c2nc3cc(CCCN4CCN(c5ccccc5)CC4)ccc3o2)cc1OC | ADORA2A | ligand displacement, radioligand |  | 10 µM, cell membranes | 11 |
| O=C1N=C(N2CCCCN2)S/C1=C\c1ccc(F)cc1O | Thromboxane A2 receptor (TBXA2R, Homo sapiens, UniProt P21731) | ligand displacement, radioligand |  | 10 µM | 11 |
| COc1cc(NC(C)=O)c(Cl)cc1C(=O)Nc1nccs1 | 5-hydroxytryptamine receptor 2A (HTR2A, Homo sapiens, UniProt P28223) | ligand displacement, radioligand |  | 10 µM | 8.7 |
| COC(=O)[C@H]1Cc2c([nH]c3ccccc23)[C@H](c2cccnc2)N1 | PDE5A | enzyme activity, inhibitor, FP |  | 50 µM | 30 |
| Oc1ccc(N2CCN(Cc3ccc4oc(-c5ccco5)nc4c3)CC2)cc1 | ADORA2A | ligand displacement, radioligand |  | 10 µM, cell membranes | 11 |
| Cn1cncc1C1=CN(c2ncnc3[nH]cnc23)CCS1 | Interleukin-1 receptor-associated kinase-like 2 (IRAK2, Homo sapiens, UniProt O43187) | enzyme activity, inhibitor, radiometric |  | 2 µM | 85 |
| C=CCN1C(=O)[C@H]2Cc3c([nH]c4ccccc34)[C@H](c3ccc(Br)s3)N2C1=O | PDE5A | enzyme activity, inhibitor, FP |  | 10 µM | 67 |
| CCN(Cc1ccccc1C(F)(F)F)C(=O)C1CCN(S(=O)(=O)c2ccc3[nH]ncc3c2)CC1 | EDNRA | ligand displacement, radioligand |  | 10 µM | 1 |
| N=C(N)N1CCC[C@H]1c1nc(-c2ccc(CCC3CCCC3)c(C(F)(F)F)c2)no1 | SPHK1 | enzyme activity, inhibitor, radiometric |  | 1 µM | 0 |
| CS(=O)(=O)Nc1cccc(-c2csc(NC(=O)CSc3nc4nccnc4c(=O)n3CCc3ccccc3)n2)c1 | PIK3C2B | enzyme activity, inhibitor |  | 10 µM | 19 |
| O=C(O[C@@H]1Cc2c(O)cc(O)cc2O[C@@H]1c1cc(O)c(=O)c2c(O)c(O)cc([C@H]3Oc4cc(O)cc(O)c4C[C@H]3OC(=O)c3cc(O)c(O)c(O)c3)c2c1)c1cc(O)c(O)c(O)c1 | EHMT1 | cell-free assay |  | 10 µM | 0 |
| [H]/N=C(/N)N1CCC[C@H]1c1nc(-c2ccc(OCCC=CCCCC)c(C(F)(F)F)c2)no1 | SPHK1 | enzyme activity, inhibitor, radiometric |  | 1 µM | 4 |
| COc1ccc([C@H]2c3[nH]c4ccccc4c3C[C@H]3C(=O)N(C(C)(C)C)C(=O)N23)cc1OC | PDE5A | enzyme activity, inhibitor, FP |  | 50 µM | 58 |
| [H]/N=C(\N)N1CCC[C@H]1c1nc(-c2ccc(OCC=CCCCC)c(C(F)(F)F)c2)no1 | SPHK1 | enzyme activity, inhibitor, radiometric |  | 1 µM | 23 |
| Oc1cccc(Nc2nc(-c3ccc(F)cc3F)cs2)c1 | CNR1 | cell-free assay |  | 10 µM | 5.9 |
| CCN1C(=O)[C@H]2Cc3c([nH]c4ccccc34)[C@@H](c3cccnc3)N2C1=O | PDE5A | enzyme activity, inhibitor, FP |  | 50 µM | 102 |
| [H]/N=C(\N)N1CCC[C@H]1c1nc(-c2ccc(OCCC=Cc3ccc(C(F)(F)F)cc3)c(C(F)(F)F)c2)no1 | SPHK1 | enzyme activity, inhibitor, radiometric |  | 1 µM | 5 |
